# Experiments:
# Assay type in all cases: functional
# Staphylococcus aureus [1] = experiment: Antibacterial activity against methicillin-sensitive Staphylococcus aureus isolate 3 incubated overnight by agar dilution method
# Summary of the method: (§1)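 MIC by agar dilution. Strains were grown overnight in LB broth and diluted, then about 10^4 CFU (2 μL spots) were spotted onto LB agar plates containing test compound at 0.5 to 8 μg mL−1 agar. Plates were incubated overnight at 37 °C and inspected for growth. Clinical MSSA and MRSA isolates came from local hospitals.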
# Staphylococcus aureus [2] = experiment: Antibacterial activity against methicillin-sensitive Staphylococcus aureus isolate 2 incubated overnight by agar dilution method; summary of the method: as §1
# Staphylococcus aureus [3] = experiment: Antibacterial activity against methicillin-resistant Staphylococcus aureus isolate 5 incubated overnight by agar dilution method; summary of the method: as §1
# Staphylococcus aureus [4] = experiment: Antibacterial activity against methicillin-resistant Staphylococcus aureus isolate 10 incubated overnight by agar dilution method; summary of the method: as §1
# Staphylococcus aureus [5] = experiment: Antibacterial activity against methicillin-resistant Staphylococcus aureus isolate 9 incubated overnight by agar dilution method; summary of the method: as §1
# Staphylococcus aureus [6] = experiment: Antibacterial activity against methicillin-resistant Staphylococcus aureus isolate 11 incubated overnight by agar dilution method; summary of the method: as §1
# Staphylococcus aureus [7] = experiment: Antibacterial activity against methicillin-sensitive Staphylococcus aureus isolate 1 incubated overnight by agar dilution method; summary of the method: as §1
# Staphylococcus aureus [8] = experiment: Antibacterial activity against methicillin-sensitive Staphylococcus aureus isolate 4 incubated overnight by agar dilution method; summary of the method: as §1
# Staphylococcus aureus [9] = experiment: Antibacterial activity against Staphylococcus aureus ATCC 29213 incubated overnight by agar dilution method; summary of the method: as §1
# Staphylococcus aureus [10] = experiment: Antibacterial activity against methicillin-resistant Staphylococcus aureus isolate 8 incubated overnight by agar dilution method; summary of the method: as §1
# Staphylococcus aureus [11] = experiment: Antibacterial activity against methicillin-resistant Staphylococcus aureus isolate 7 incubated overnight by agar dilution method; summary of the method: as §1
# Staphylococcus aureus [12] = experiment: Antibacterial activity against methicillin-resistant Staphylococcus aureus isolate 6 incubated overnight by agar dilution method; summary of the method: as §1
SMILES,MIC (Staphylococcus aureus [1]),MIC (Staphylococcus aureus [2]),MIC (Staphylococcus aureus [3]),MIC (Staphylococcus aureus [4]),MIC (Staphylococcus aureus [5]),MIC (Staphylococcus aureus [6]),MIC (Staphylococcus aureus [7]),MIC (Staphylococcus aureus [8]),MIC (Staphylococcus aureus [9]),MIC (Staphylococcus aureus [10]),MIC (Staphylococcus aureus [11]),MIC (Staphylococcus aureus [12])
Cc1ccc(C(=O)S[C@H]2CC(=O)[C@@](C)(CCC(=O)Nc3c(O)ccc(C(=O)O)c3O)[C@@H]3[C@@H]4C[C@H]5C[C@]23C[C@]5(C)O4)cc1,1 µg/mL,1 µg/mL,2 µg/mL,1 µg/mL,1 µg/mL,2 µg/mL,1 µg/mL,1 µg/mL,1 µg/mL,1 µg/mL,2 µg/mL,1 µg/mL
Cc1ccc(S[C@H]2CC(=O)[C@@](C)(CCC(=O)Nc3c(O)ccc(C(=O)O)c3O)[C@@H]3[C@@H]4C[C@H]5C[C@]23C[C@]5(C)O4)cc1,2 µg/mL,2 µg/mL,4 µg/mL,2 µg/mL,2 µg/mL,2 µg/mL,2 µg/mL,2 µg/mL,4 µg/mL,2 µg/mL,4 µg/mL,2 µg/mL
C[C@]12C[C@]34C[C@@H]1C[C@H](O2)[C@H]3[C@](C)(CCC(=O)Nc1c(O)ccc(C(=O)O)c1O)C(=O)C[C@@H]4SC(=O)c1cc(C(F)(F)F)cc(C(F)(F)F)c1,1 µg/mL,1 µg/mL,1 µg/mL,1 µg/mL,1 µg/mL,,1 µg/mL,1 µg/mL,1 µg/mL,1 µg/mL,2 µg/mL,1 µg/mL
C[C@]12C[C@]34C[C@@H]1C[C@H](O2)[C@H]3[C@](C)(CCC(=O)Nc1c(O)ccc(C(=O)O)c1O)C(=O)C[C@@H]4SC(=O)c1cc(F)cc(F)c1,2 µg/mL,1 µg/mL,2 µg/mL,2 µg/mL,2 µg/mL,,1 µg/mL,2 µg/mL,2 µg/mL,2 µg/mL,2 µg/mL,1 µg/mL
C[C@]12C[C@]34C[C@@H]1C[C@H](O2)[C@H]3[C@](C)(CCC(=O)Nc1c(O)ccc(C(=O)O)c1O)C(=O)C[C@@H]4SC(=O)c1cccs1,1 µg/mL,1 µg/mL,2 µg/mL,1 µg/mL,1 µg/mL,1 µg/mL,1 µg/mL,1 µg/mL,2 µg/mL,2 µg/mL,8 µg/mL,2 µg/mL
CC(=O)S[C@H]1CC(=O)[C@@](C)(CCC(=O)Nc2c(O)ccc(C(=O)O)c2O)[C@@H]2[C@@H]3C[C@H]4C[C@]12C[C@]4(C)O3,2 µg/mL,2 µg/mL,2 µg/mL,2 µg/mL,2 µg/mL,4 µg/mL,2 µg/mL,2 µg/mL,2 µg/mL,2 µg/mL,4 µg/mL,2 µg/mL
C[C@]12C[C@]34C[C@@H]1C[C@H](O2)[C@H]3[C@](C)(CCC(=O)Nc1c(O)ccc(C(=O)O)c1O)C(=O)C[C@@H]4SC(=O)c1ccc(Br)cc1,1 µg/mL,1 µg/mL,2 µg/mL,1 µg/mL,1 µg/mL,2 µg/mL,1 µg/mL,1 µg/mL,1 µg/mL,1 µg/mL,1 µg/mL,1 µg/mL
C=C1C[C@@]23C=CC(=O)[C@@](C)(CCC(=O)Nc4c(O)ccc(C(=O)O)c4O)[C@@H]2C[C@@H]1CC3 [PLATENCIN],1 µg/mL,1 µg/mL,1 µg/mL,1 µg/mL,1 µg/mL,1 µg/mL,1 µg/mL,1 µg/mL,1 µg/mL,1 µg/mL,1 µg/mL,1 µg/mL
C[C@]12C[C@]34C[C@@H]1C[C@H](O2)[C@H]3[C@](C)(CCC(=O)Nc1c(O)ccc(C(=O)O)c1O)C(=O)C[C@@H]4SC(=O)Cc1ccc(F)cc1,2 µg/mL,1 µg/mL,2 µg/mL,2 µg/mL,2 µg/mL,4 µg/mL,2 µg/mL,1 µg/mL,2 µg/mL,2 µg/mL,4 µg/mL,2 µg/mL
CC(=O)NC[C@H]1CN(c2ccc(N3CCOCC3)c(F)c2)C(=O)O1 [LINEZOLID],1 µg/mL,1 µg/mL,1 µg/mL,1 µg/mL,1 µg/mL,1 µg/mL,1 µg/mL,1 µg/mL,1 µg/mL,1 µg/mL,1 µg/mL,1 µg/mL
